MC4R barr agon = MC4R agonists recruiting beta-arrestin, primary screen, cell-based, luminescence, agonist arm of biased-ligand search | activation, % at 8.9 µM | Melanocortin receptor 4 (Homo sapiens), P32245 | U2OS MC4R beta-arrestin complementation; percent of melanotan II response, DMSO zero | actives 0.98% (n = 360,000);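 active means activation above a per-plate cutoff, the mean activation of sample wells on that plate plus 3 SD, cut at about 8% in these data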
Target sequence (P32245 whole entry, looked up): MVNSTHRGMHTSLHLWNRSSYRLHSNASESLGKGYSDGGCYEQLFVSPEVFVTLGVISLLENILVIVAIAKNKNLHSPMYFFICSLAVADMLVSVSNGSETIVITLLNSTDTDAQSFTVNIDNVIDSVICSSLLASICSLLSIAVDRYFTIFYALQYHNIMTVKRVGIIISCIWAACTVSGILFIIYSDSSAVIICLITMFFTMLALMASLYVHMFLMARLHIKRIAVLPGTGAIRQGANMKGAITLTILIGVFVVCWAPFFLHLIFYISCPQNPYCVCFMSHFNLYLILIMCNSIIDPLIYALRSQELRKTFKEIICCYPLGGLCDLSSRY
UPR XBP1 act = activators of adaptive XBP1 UPR arm, primary screen, cell-based, CHO-XBP1 luciferase reporter, luminescence, uHTS. activation, % at 20 µM. actives 0.33% (n = 330,000). IRE1-XBP1 UPR activation; percent of tunicamycin response, DMSO as zero;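 active means versus positive control, 20 µM dose yields 30% or more activation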
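Assay system: IRE1-XBP1 luciferase reporter CHO line. Input: 1000 cells/well. Buffer or medium: F12 with 10% serum. Doses: 20 µM, 1% DMSO. Times: overnight seeding at 37 °C, 6 h compound treatment at 37 °C. Technique: Steady-Glo luciferase glow luminescence, 10 min after reagent addition.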
MC4R antagonist = MC4R antagonists of cAMP signaling, primary screen, cell-based, TR-FRET, antagonist arm of biased-ligand search. Melanocortin receptor 4 (Homo sapiens), P32245. MC4R-expressing cells, MTII-stimulated cAMP, LANCE TR-FRET. inhibition, % at 6.5 µM. actives 0.48% (n = 360,000). AID 540295, 2011;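 active means inhibition above its plate's cutoff, the mean of tested wells on that plate plus 3 SD, cut at about 29% in these data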
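Assay system: U2OS-MC4R stable cell line; Also added: Melanotan II; Technique: Eu-cAMP/anti-cAMP TR-FRET, emission 671 nm; Times: 30-min compound, 1-h challenge, 1-h detection, room temperature.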
CHOP UPR activ = activators of apoptotic CHOP UPR arm, primary screen, cell-based, CHO-CHOP luciferase reporter, luminescence, uHTS; actives 0.34% (n = 330,000); UPR activation; percent of tunicamycin response over DMSO baseline; activation, % at 10 µM;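 active means at 10 µM dose, activation of 40% or more, normalized to positive control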
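System: CHO-CHOP luciferase reporter cell line; amount: 500 cells/well; buffer or medium: F12 medium containing 10% fetal bovine serum; incubation: 6 h compound exposure at 37 °C after overnight seeding; measured by: luciferase luminescence after 10 min with Steady-Glo reagent; evaluation: % reporter activation, DMSO baseline versus tunicamycin full activation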
Bfl-1 A1 inh = caspase 3/7 activation in MEF A1-2A-BIM cells, primary screen, A1 inhibitor project, cell-based, luminescence, HTS. Caspase-Glo 3/7 luminescence, 3 h; percent of clofoctol response, vehicle zero. caspase activation, % (concentration not given with the values). actives 0.066% (n = 330,000). AID 2462, 2010;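 active means over half of replicate activation scores above 10%, or exactly half above 10 with the replicate mean above 10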
CHOP UPR conf = activators of apoptotic CHOP UPR arm, confirmation, cell-based, CHO-CHOP luciferase reporter, single concentration; activation, % at 10 µM; CHO-CHOP cells, CHOP-luciferase reporter luminescence; percent of tunicamycin response, DMSO as zero; actives 64% (n = 1,000); shares compounds with CHOP UPR activ; AID 463112, 2010; in the data active means activation above about 33%
Each line names hits and unclear results; the compound was inactive in the other large screens (follow-up assays come after a bar, where shown). Only some compounds are listed: those with a hit (about 2% of all), similar ones and a draw of the others.

CC(C)(C)c1ccc2c(c1)OC(C(=O)N/N=C/c1ccc([N+](=O)[O-])o1)CO2 (centres undefined)	CHOP UPR activ 81.1 | CHOP UPR conf inactive
COC(=O)[C@H]1C[C@H](OC(=O)NCc2ccco2)[C@@]2(O)CN(S(=O)(=O)c3ccc(C)cc3)CC2[C@H]1C(=O)OC (some centres undefined)	none (no result: UPR XBP1 act, CHOP UPR activ, Bfl-1 A1 inh)
Cc1ccc(-n2cnc3c(=O)[nH]cnc32)cc1[N+](=O)[O-]	none (no result: UPR XBP1 act, CHOP UPR activ, Bfl-1 A1 inh)
COc1ccc(NC(=O)Nc2cc3oc4ccccc4c3cc2OC)cc1	none
Cc1cc(C(=O)CCl)c(C)n1CCc1ccc(Cl)cc1	CHOP UPR activ 234.4, Bfl-1 A1 inh 14.2 | CHOP UPR conf 206.8
COc1cc(Cl)c(NC2=CC(=O)C(=O)c3ccccc32)c(OC)c1	CHOP UPR activ 51.1 | CHOP UPR conf inactive
Nc1c(C(=O)NCc2ccccc2)c2nc3ccccc3nc2n1-c1ccc2c(c1)OCO2	none
CCOC(=O)c1cnc(-n2nc(C)cc2C)nc1NC1CCCC1	CHOP UPR activ 64.3 | CHOP UPR conf inactive
COc1ccc(-c2cc(C(F)F)n3ncc(C(=O)n4ccnc4C)c3n2)cc1	CHOP UPR activ 131.2 | CHOP UPR conf 135.3
COc1ccc(S(=O)(=O)N(C)C[C@@H]2OCCCC[C@@H](C)Oc3ccc(NS(=O)(=O)c4cccs4)cc3C(=O)N([C@H](C)CO)C[C@@H]2C)cc1	none (no result: UPR XBP1 act, CHOP UPR activ, Bfl-1 A1 inh)
N#Cc1ccc(CN(Nc2ccccc2)c2ccccc2)cc1	none (no result: UPR XBP1 act, CHOP UPR activ, Bfl-1 A1 inh)
CCOC(=O)CN(C(=O)Cn1nnc(-c2ccc(OC)cc2)n1)C(C(=O)NC1CCCC1)c1ccc(F)cc1 (centres undefined)	none
COc1nc(-c2ccc(Cl)cc2)ccc1-c1noc(-c2ccco2)n1	none
CC(Cc1ccc(O)c(O)c1)C(C)Cc1ccc(O)c(O)c1 (centres undefined)	CHOP UPR activ 83.0 (no result: MC4R barr agon, MC4R antagonist) | CHOP UPR conf inactive
Cc1ccc(-c2ccc(/C=C/C(=O)c3ccccc3)o2)cc1	CHOP UPR activ 192.9 | CHOP UPR conf inactive
CCN(CC)CCN(C(=O)CCS(=O)(=O)c1ccccc1)c1nc2cc(C)cc(C)c2s1	none
COc1ccc(/C=N/Nc2cc(C)nc(-n3nc(C)cc3C)n2)c(OC)c1	CHOP UPR activ 142.1 | CHOP UPR conf 87.9
Cc1ccc(C(=O)/C=C/C(=O)c2ccc(C)cc2)cc1	CHOP UPR activ 139.1, Bfl-1 A1 inh 9.9 | CHOP UPR conf 369.9
CC(C)N1CC2(CC(c3ccccc3C(F)(F)F)=NO2)CN1C(=O)c1ccco1 (centres undefined)	none (no result: UPR XBP1 act, CHOP UPR activ, Bfl-1 A1 inh)
COc1cccc(/C=N/NC(=S)NC2CC3CCC2C3)c1OC (centres undefined)	none
O=C1OCCC1=COCCCCCCOC=C1CCOC1=O	none (no result: UPR XBP1 act, CHOP UPR activ, Bfl-1 A1 inh)
CCOc1ccc(Nc2cc(C)nc(-n3nc(C)cc3C)n2)cc1	UPR XBP1 act 86.8, CHOP UPR activ 104.6 | CHOP UPR conf inactive
COc1cc(OC)nc(Nc2nc(CN)cs2)n1	none (no result: UPR XBP1 act, CHOP UPR activ, Bfl-1 A1 inh)
C=C(C)c1ccc(C(C)(C)NC(=O)NCc2ccco2)cc1	none
COc1cccc(/C=N/Nc2nc(Nc3ccccc3)nc(-n3nc(C)cc3C)n2)c1O	CHOP UPR activ 93.5 | CHOP UPR conf 95.3
O=C(/C=C/c1ccc(-c2ccccc2)o1)c1ccccc1	CHOP UPR activ 92.9 | CHOP UPR conf inactive
COc1ccc(N2C(=O)C(Cl)=C(Oc3cccc(OC)c3)C2=O)cc1	CHOP UPR activ 93.9 | CHOP UPR conf inactive
CC1(C)Cc2c(c(N3CCOCC3)nc3sc(C(=O)Nc4cccc(Cl)c4)c(N)c23)CO1	CHOP UPR activ 88.5 | CHOP UPR conf inactive
Cc1cccc(-c2cc(C(=O)Nc3cccnc3)c3ccccc3n2)c1	none
C=CCn1c(=N)n(CC(=O)c2cccc([N+](=O)[O-])c2)c2ccccc21	none
O=C(N/N=C/c1ccccn1)c1cc([N+](=O)[O-])cc([N+](=O)[O-])c1	CHOP UPR activ 45.4 | CHOP UPR conf 64.6
COc1ccc(CN(C)C[C@@H]2OCc3cnnn3CCCC(=O)N([C@@H](C)CO)C[C@H]2C)cc1	none (no result: UPR XBP1 act, CHOP UPR activ, Bfl-1 A1 inh)
CC(C)NC(=O)c1cc(C2CCCCN2C(=O)c2cc(C(C)(C)C)nn2C)on1 (centres undefined)	none (no result: UPR XBP1 act, CHOP UPR activ, Bfl-1 A1 inh)
CN(C)S(=O)(=O)c1cccc(NC(=O)CSc2cccc3cccnc23)c1	CHOP UPR activ 161.8 | CHOP UPR conf 246.2
Cc1ccc(C(=O)Nc2ccc(S(=O)(=O)N3CCOCC3)cc2)cc1	none
Cc1nc(NCCC(C)C)c2nnn(Cc3ccccc3)c2n1	none
CCCCC1CCC(C(=O)N(CCCC)c2c(N)n(CCCC)c(=O)[nH]c2=O)CC1 (centres undefined)	CHOP UPR activ 115.0 | CHOP UPR conf 35.0
O=C(COc1ccccc1)Nc1nc2cc3c(cc2s1)OCO3	none
COc1ccc(S(=O)(=O)NCc2ccc(C(=O)NCCN(C)Cc3ccccc3)cc2)cc1	none (no result: UPR XBP1 act, CHOP UPR activ, Bfl-1 A1 inh)
COc1cc2nc(=S)n3[nH]c(CCn4nc(C)cc4C)nc3c2cc1OC	CHOP UPR activ 131.5 | CHOP UPR conf 98.2
O=C(NCc1cccnc1)/C(=C\c1ccc(-c2ccc(Br)cc2)o1)S(=O)(=O)c1ccccc1	CHOP UPR activ 83.3 | CHOP UPR conf 51.7
Cc1cccc(C)c1NC1=C(Cl)C(=O)OC1OC(C)C (centres undefined)	none
O=c1oc2cc(Oc3c([N+](=O)[O-])cc(C(F)(F)F)cc3[N+](=O)[O-])ccc2c2c1CCCC2	CHOP UPR activ 53.9 | CHOP UPR conf inactive
O=C(NCc1cccnc1)/C(=C/c1ccc(-c2ccc(Cl)cc2)o1)S(=O)(=O)c1ccccc1	CHOP UPR activ 136.2 | CHOP UPR conf 90.8
Clc1ccc(-n2nnnc2Sc2ncnc3sccc23)cc1	CHOP UPR activ 89.0 | CHOP UPR conf 111.9
Cc1cc(N/N=C/c2ccc(F)cc2)nc(-n2nc(C)cc2C)n1	CHOP UPR activ 72.8 | CHOP UPR conf inactive
CC1(C(=O)NCc2cccc3ccccc23)CCN1C(=O)C1(c2ccccc2)CCCC1 (centres undefined)	none (no result: UPR XBP1 act, CHOP UPR activ, Bfl-1 A1 inh)
C=CCNc1nc2cc(-c3ccc(C(=O)N4CCOCC4)cc3)sc2c(=O)n1C	none (no result: UPR XBP1 act, CHOP UPR activ, Bfl-1 A1 inh)
CS(=O)(=O)c1nc(-c2ccccc2)cc(-c2ccccc2)c1C#N	MC4R antagonist 30.4, CHOP UPR activ 68.2 | CHOP UPR conf 47.0
O=Cc1[nH]c2ccccc2c1N(C(=O)CCl)c1ccc([N+](=O)[O-])cc1	CHOP UPR activ 54.7 | CHOP UPR conf inactive

Bioassay records (PubChem BioAssay)
